Published values collected from several papers.
TPR: Trypanothione reductase (TPR, Trypanosoma cruzi, UniProt P28593)

Structure (SMILES)	target	observed	action	method	notes	measurement	result
CC(=O)Nc1ccc(O)cc1	Ribosyldihydronicotinamide dehydrogenase [quinone] (NQO2, Homo sapiens, UniProt P16083)	enzyme activity	inhibitor			Ki	> 1000 µM
C[C@H](N)Cn1ncc2ccc3c(c21)CCCO3	Serotonin 4 (5-HT4) receptor (Sus scrofa, UniProt Q6Q253)	ligand displacement		radioligand		IC50	30.3 µM
CCCCc1cc2cc(-n3nc(C)c4c3CC(C)(C)CC4=O)cc(N[C@H]3CC[C@H](O)CC3)c2c(=O)[nH]1	Heat shock protein HSP 90-beta (HSP90AB1, Homo sapiens, UniProt P08238)	ligand displacement		FP		IC50	0.186 µM
CNC(=O)[C@@]12C[C@@H]1[C@@H](n1cnc3c(NC)nc(C#Cc4ccc(Cl)s4)cc31)[C@H](O)[C@@H]2O	Sodium-dependent noradrenaline transporter (SLC6A2, Homo sapiens, UniProt P23975)	ligand displacement		radioligand	cell membranes	Ki	> 10 µM
O=C(Nc1cccc(-c2ccn3c(CC4CC4)nnc3c2C(F)(F)F)c1)c1ccc(S(=O)(=O)F)cc1	Metabotropic glutamate receptor 3 (GRM3, Homo sapiens, UniProt Q14832)	calcium signal	agonist			EC50	> 50.1 µM
CC(C)(C)[C@H](Nc1nc(Cl)nc2c1ncn2[C@H]1[C@H](O)[C@H](O)[C@]2(CO)C[C@H]12)C1CC1	Muscarinic acetylcholine receptor M5 (CHRM5, Homo sapiens, UniProt P08912)	ligand displacement		radioligand		Ki	> 6.2 µM
OC[C@H]1O[C@H]([S-])[C@H](O)[C@@H](O)[C@@H]1O.[Au+]	Tyrosine-protein phosphatase non-receptor type 12 (PTPN12, Homo sapiens, UniProt Q05209)	enzyme activity	inhibitor	fluorescence		IC50	8 µM
CSCC[C@H](NC(=O)[C@H](CC(C)C)NC(=O)[C@H](Cc1cnc[nH]1)NC(=O)CNC(=O)[C@@H](NC(=O)[C@H](C)NC(=O)[C@H](Cc1c[nH]c2ccccc12)NC(=O)[C@H](CCC(N)=O)NC(=O)[C@H](CC(N)=O)NC(=O)CNC(=O)[C@H](CC(C)C)NC(=O)[C@H](CCCN=C(N)N)NC(=O)[C@H](CCC(N)=O)NC(=O)[C@@H]1CCC(=O)N1)C(C)C)C(N)=O	Bombesin receptor subtype-3 (Brs3, Mus musculus, UniProt O54798)	calcium signal	agonist	fluorescence		EC50	> 10 µM
c1ccc(CCCN2CCN(CCOC(c3ccccc3)c3ccccc3)CC2)cc1	TPR	enzyme activity	inhibitor	absorbance		IC50	10.9 µM
C=CCn1c2cc(OC(=O)CCCCN3CCN(Cc4ccccc4C(F)(F)F)CC3)ccc2c2ccnc(C)c21	Cholinesterase (BCHE, Homo sapiens, UniProt P06276)	enzyme activity	inhibitor	Ellman		IC50	0.357 µM
CSCC[C@H](NC(=O)[C@H](CCC(N)=O)NC(=O)[C@H](C)NC(=O)[C@H](CO)NC(=O)[C@@H](N)CO)C(=O)N[C@@H](CC(N)=O)C(=O)N[C@@H](CC(C)C)C(=O)N[C@@H](CC(N)=O)C(=O)N[C@H](C(=O)N[C@@H](Cc1ccccc1)C(=O)N[C@@H](CC(C)C)C(=O)N[C@@H](CC(N)=O)C(=O)O)[C@@H](C)O	1-deoxy-D-xylulose 5-phosphate reductoisomerase (Escherichia coli K-12, UniProt P45568)	enzyme activity	inhibitor	absorbance	with preincubation	IC50	266 µM
Cc1cc(C)c2[nH]c(=O)c(CN(CCO)C(=S)Nc3ccc(O)cc3)cc2c1	Beta-glucuronidase (uidA, Escherichia coli, UniProt P05804)	enzyme activity	inhibitor			EC50	4.5 µM
c1ccc2c(c1)CCc1ccccc1C2OCCN1CCNCC1	TPR	enzyme activity	inhibitor	absorbance		IC50	51.5 µM
CC(C)C[C@H](NC(=O)[C@H](Cc1ccccc1)NC(=O)c1cnccn1)B(O)O	Plasma kallikrein (KLKB1, Homo sapiens, UniProt P03952)	enzyme activity	inhibitor			IC50	2 µM
Cc1cc(O)cc(C)c1C[C@H](N)C(=O)N[C@H](C)C(=O)N[C@@H](Cc1ccccc1)C(=O)N[C@@H](CCCN)C(N)=O	Mu-type opioid receptor (OPRM1, Cavia porcellus, UniProt P97266)	ligand displacement		radioligand	cell membranes	Ki	3.3e-05 µM
